According to PMC2115978 (The Journal of Cell Biology, 1990):
Read-outs that look alike come from different tables or passages of the source.

Assays:
[1] = test system: endosomal insulin degrading activity (GE fraction); format: biochemical, rat; conditions: for effect on endosomal 125I-insulin degradation (in words): concentrations as in Tables I and II
macrophage endosomes = conditions: identical cell-free system; cited from earlier work
insulin receptor = insulin receptor (Rattus norvegicus, UniProt P15127); test: PEG precipitation of insulin-receptor complexes in endosomes; format: binding; conditions: for effect on insulin dissociation from receptor: 15 min, presence or absence of ATP, PCMB 1 mM
Chain of insulin receptor (P15127 27-759 limits assumed): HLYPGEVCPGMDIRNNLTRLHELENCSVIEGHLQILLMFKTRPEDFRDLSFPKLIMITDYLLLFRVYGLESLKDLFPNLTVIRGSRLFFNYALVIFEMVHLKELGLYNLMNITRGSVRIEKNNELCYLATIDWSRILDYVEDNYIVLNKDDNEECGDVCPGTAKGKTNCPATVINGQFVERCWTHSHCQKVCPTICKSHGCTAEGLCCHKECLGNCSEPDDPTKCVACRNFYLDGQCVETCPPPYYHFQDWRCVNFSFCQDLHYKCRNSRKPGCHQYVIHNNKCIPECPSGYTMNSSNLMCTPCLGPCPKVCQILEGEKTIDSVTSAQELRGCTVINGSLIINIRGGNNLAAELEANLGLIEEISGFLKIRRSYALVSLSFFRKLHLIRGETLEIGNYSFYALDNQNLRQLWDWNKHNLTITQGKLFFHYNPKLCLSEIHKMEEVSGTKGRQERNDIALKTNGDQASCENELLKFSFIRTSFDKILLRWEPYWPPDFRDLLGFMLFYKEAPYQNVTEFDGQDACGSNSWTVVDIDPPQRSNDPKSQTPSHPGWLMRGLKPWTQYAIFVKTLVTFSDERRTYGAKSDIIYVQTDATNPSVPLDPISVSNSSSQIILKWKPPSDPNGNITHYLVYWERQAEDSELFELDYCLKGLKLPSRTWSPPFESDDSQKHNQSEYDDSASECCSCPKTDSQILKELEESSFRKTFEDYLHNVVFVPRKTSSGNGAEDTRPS
Chain of insulin receptor (P15127 764-1383 partner limits assumed): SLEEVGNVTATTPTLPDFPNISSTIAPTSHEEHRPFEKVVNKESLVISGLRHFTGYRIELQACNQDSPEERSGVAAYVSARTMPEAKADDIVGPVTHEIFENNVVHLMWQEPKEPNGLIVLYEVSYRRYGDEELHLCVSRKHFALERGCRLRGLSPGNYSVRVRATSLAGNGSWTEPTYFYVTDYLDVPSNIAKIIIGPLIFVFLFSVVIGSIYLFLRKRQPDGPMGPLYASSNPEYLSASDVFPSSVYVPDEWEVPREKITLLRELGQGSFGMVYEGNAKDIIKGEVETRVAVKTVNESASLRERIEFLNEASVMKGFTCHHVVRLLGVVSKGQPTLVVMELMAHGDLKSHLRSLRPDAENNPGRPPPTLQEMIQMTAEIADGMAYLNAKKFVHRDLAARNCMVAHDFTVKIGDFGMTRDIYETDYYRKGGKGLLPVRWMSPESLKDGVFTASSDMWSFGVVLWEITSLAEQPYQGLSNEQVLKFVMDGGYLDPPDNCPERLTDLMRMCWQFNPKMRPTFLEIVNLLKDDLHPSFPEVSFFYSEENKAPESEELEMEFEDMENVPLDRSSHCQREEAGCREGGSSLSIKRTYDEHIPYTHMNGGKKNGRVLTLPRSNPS

[2] = test system: GE fraction proton translocase activity; test: Cell-free ATP-dependent acidification assay; format: biochemical, rat; conditions: 1 µM added at end of incubation; acridine orange absorbance 492/540 nm
Summary of the method: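 Pelleted at 16,000 g for 1 h, Dounce-resuspended, equilibrated 3-6 h at 4°C. Acridine orange 6 µM, ATP 0.4 mM (final); initial quench rates recorded. Test compound 1 µM added after incubation.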

[3] = test system: endosomal protease(s) of rat liver endosomes (GE fraction); test: Sephadex G-50 chromatography of radioactivity acid-extracted from endosomes; format: in vitro ADME
[4] = Internalization of injected 125I-insulin into GE fraction of liver; format: in vivo, rat; conditions: 5 min after portal vein injection, 100 ng/100 g bw; mean ± SD, n = 9
[5] = test system: endosomal protease(s) of rat liver endosomes (GE fraction); format: in vitro ADME; conditions: mean ± SD, n = 3; for degradation within isolated endosomes by acid precipitation: cell-free system, 37C, up to 60 min, 10% TCA
[6] = cited from earlier work
EGF receptor = conditions: freshly prepared endosomes; ref 49a; cited from earlier work
prolactin receptor = target: T1, prolactin receptor (Rattus norvegicus, UniProt P05710); test: Prolactin dissociation from its receptor in endosomes; format: binding
T1 sequence (P05710 20-310 isoform P05710-3 limits assumed): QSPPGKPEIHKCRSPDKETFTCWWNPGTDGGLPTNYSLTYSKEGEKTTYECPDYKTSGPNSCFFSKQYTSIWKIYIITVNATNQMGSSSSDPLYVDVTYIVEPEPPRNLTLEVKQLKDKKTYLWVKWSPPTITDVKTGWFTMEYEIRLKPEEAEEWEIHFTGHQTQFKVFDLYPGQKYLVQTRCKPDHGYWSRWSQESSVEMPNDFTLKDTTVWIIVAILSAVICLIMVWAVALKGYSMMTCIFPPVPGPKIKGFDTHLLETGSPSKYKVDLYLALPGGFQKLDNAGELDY

[7] = Table II, 50 µM, 0-30 min, mean ± SD, n = 3
[8] = Table I, 1 mM, acid solubility at 30 min, mean ± SD of 3 experiments
[9] = Table II, nucleotide 10 mM (in place of ATP), 0-30 min, mean ± SD, n = 3
[10] = Table II, 10 µM, 0-30 min, mean ± SD, n = 3
[11] = Table II, 1 mM, 0-30 min, mean ± SD, n = 3
[12] = Table II, 2 mM, 0-30 min, mean ± SD, n = 3

**Q.** For `CC[C@@]1([C@@H]2O[C@@H]([C@H]3O[C@@](O)(CO)[C@H](C)C[C@@H]3C)C[C@@H]2C)CC[C@H]([C@]2(C)CC[C@]3(C[C@H](O)[C@@H](C)[C@@H]([C@@H](C)[C@@H](OC)[C@H](C)C(=O)O)O3)O2)O1` [Monensin], which “inhibition of 125I-insulin degradation” value ([1]; 50 µM, 30 min) is on record?
**A.** ~ 80%

**Q.** And the “125I-insulin degraded (percentage of control)” value [1, 7]?
**A.** 20.6%

**Q.** And the “effect on endosomal 125I-insulin degradation (in words)” value (“effect … (in words)” below) ([1]; 30 min)?
**A.** inhibited markedly

**Q.** With Aprotinin as the molecule, how does the “effect … (in words)” value ([1]; 30 min) read?
**A.** no significant effect

**Q.** With `O=S(=O)(F)Cc1ccccc1` [PMSF] as the molecule, how does the “125I-insulin degraded (percentage of control)” value [1, 8] read?
**A.** 89.2%

**Q.** And the “effect … (in words)” value ([1]; 30 min)?
**A.** no significant effect

**Q.** And the “effect on degradation of mannose-BSA in macrophage endosomes” value (shortened to “effect on degradation of mannose-BSA”) (macrophage endosomes)?
**A.** inhibition of degradation

**Q.** With `O=C(O)c1cc[c]([Hg][Cl])cc1` [PCMB, p-chloromercuribenzoic acid] as the molecule, how does the “effect on insulin dissociation from receptor” value (insulin receptor) read?
**A.** inhibited

**Q.** And the “inhibition of 125I-insulin degradation” value ([1]; 1 mM, 30 min)?
**A.** 100%

**Q.** And the “125I-insulin degraded (percentage of control)” value [1, 8]?
**A.** 0%

**Q.** What about the “effect … (in words)” value ([1]; 30 min) of the same molecule?
**A.** Significant inhibition

**Q.** Which “effect … (in words)” value ([1]; 30 min) does the source give for `O=C(O)CN(CCN(CC(=O)O)CC(=O)O)CC(=O)O` [EDTA] here?
**A.** no significant effect

**Q.** For Valinomycin, which “inhibition of 125I-insulin degradation” value ([1]; 50 µM, 30 min) is on record?
**A.** 17%

**Q.** For `Nc1nc2c(ncn2[C@@H]2O[C@H](COP(=O)(O)OP(=O)(O)OP(=O)(O)O)[C@@H](O)[C@H]2O)c(=O)[nH]1` [GTP], which “125I-insulin degraded (percentage of control)” value [1, 9] is on record?
**A.** 52.8%

**Q.** For `C(=NC1CCCCC1)=NC1CCCCC1` [DCCD, dicyclohexylcarbodiimide], which “125I-insulin degraded (percentage of control)” value [1, 10] is on record?
**A.** 50.4%

**Q.** And the “125I-insulin degraded (percentage of control)” value [1, 11]?
**A.** 38.7%

**Q.** What about the “effect … (in words)” value ([1]; 30 min) of the same molecule?
**A.** significant inhi- bition

**Q.** What does the source list for `CO[C@@H]1C[C@@H](C[C@H]2CC[C@H](C)[C@H]([C@@H](C)C(=O)O)O2)O[C@]2(O[C@](C)([C@H]3CC[C@@](C)([C@@H]4O[C@@H]([C@H]5O[C@@](O)(CO)[C@H](C)C[C@@H]5C)C[C@@H]4C)O3)C[C@H]2C)[C@@H]1C` [Nigericin]?
**A.** inhibition of 125I-insulin degradation ([1]; 50 µM, 30 min): ~ 80%; 125I-insulin degraded (percentage of control) [1, 7]: 17.4%; effect on endosomal 125I-insulin degradation (in words) ([1]; 30 min): inhibited markedly; effect on ATP-generated pH gradients of GE fraction [2]: dissipated rapidly

**Q.** What does the source list for Pepstatin?
**A.** effect on endosomal 125I-insulin degradation (in words) ([1]; 30 min): no significant effect; effect on degradation of mannose-BSA in macrophage endosomes (macrophage endosomes): inhibition of degradation

**Q.** With “125I-insulin: Porcine insulin (26.8 IU/mg, Eli Lilly) radioiodinated by the chloramine T method” as the molecule, how does the “intact 125I-insulin (acid precipitable) retained in freshly prepared endosomes” value (insulin receptor; 0 min) read?
**A.** 82%

**Q.** What about the degradation of insulin (insulin receptor; 15 min incubation +ATP) of the same molecule?
**A.** 5.8 ng.mg cell fraction protein-1

**Q.** What about the “dissociation of insulin from receptor” value (insulin receptor; 15 min incubation +ATP) of the same molecule?
**A.** 1.7 ng insulin.mg cell fraction pr

**Q.** What about the “loss and degradation of free insulin” value (insulin receptor; 15 min incubation minus ATP) of the same molecule?
**A.** 2.1 ng.mg cell fraction protein-1

**Q.** What about the “loss of receptor-bound insulin” value (insulin receptor; 15 min incubation minus ATP) of the same molecule?
**A.** no loss

**Q.** What about the “internalized ligand dissociated from receptor” value (insulin receptor; freshly prepared endosomes) of the same molecule?
**A.** 59%

**Q.** What about the “proportion of intact insulin that was receptor-bound (PEG precipitable)” value (insulin receptor; freshly prepared endosomes, 0 min) of the same molecule?
**A.** 41%

**Q.** And the “increase in size of peak eluting at position of radioiodotyrosine (peak III)” value ([3]; after 15 min incubation, rats given 2 µg 125I-insulin/100 g bw)?
**A.** threefold increase

**Q.** And the “enrichment in GE fraction compared to parent homogenate” value [4]?
**A.** 40 + 4 fold

**Q.** What about the “125I-insulin degraded (percentage of control)” value ([5]; Table II, no nucleotide added (minus ATP), 0-30 min) of the same molecule?
**A.** 35.4%

**Q.** And the “t1/2 of in vivo insulin clearance” value [6]?
**A.** 6 min

**Q.** For `Nc1ncnc2c1ncn2[C@@H]1O[C@H](COP(=O)(O)OP(=O)(O)NP(=O)(O)O)[C@@H](O)[C@H]1O` [AMP- PNP], which “125I-insulin degraded (percentage of control)” value [1, 9] is on record?
**A.** 24.5%

**Q.** For `CC[C@H]1/C=C/C=C/C[C@@H](C)[C@H](O)[C@@](C)(O)C(=O)[C@@H](C)[C@H](O)[C@@H](C)C(=O)[C@@H](C)[C@H](O)[C@@H](C)/C=C/C(=O)O[C@@H]2[C@H](C)[C@H](CC1)O[C@]1(CC[C@H](C)[C@H](C[C@@H](C)O)O1)[C@H]2C` [Oligomycin], which “125I-insulin degraded (percentage of control)” value ([1]; Table II, 5 µg/ml, 0-30 min, mean ± SD, n = 3) is on record?
**A.** 90.2%

**Q.** What about the “effect … (in words)” value ([1]; 30 min) of the same molecule?
**A.** little effect

**Q.** For `CCN(CC)CCCC(C)Nc1ccnc2cc(Cl)ccc12` (centres unmarked) [Chioroquine, chloroquine], which “inhibition of 125I-insulin degradation” value ([1]; 2 mM, 30 min) is on record?
**A.** ~ 80%

**Q.** What about the “125I-insulin degraded (percentage of control)” value [1, 12] of the same molecule?
**A.** 16.3%

**Q.** What about the “effect … (in words)” value ([1]; 30 min) of the same molecule?
**A.** inhibited markedly

**Q.** With `c1cnc2c(c1)ccc1cccnc12` [1,10-Phenanthroline, 1,10-phenanthroline] as the molecule, how does the “effect on insulin dissociation from receptor” value (insulin receptor) read?
**A.** inhibited

**Q.** What about the “inhibition of 125I-insulin degradation” value ([1]; 1 mM, 30 min) of the same molecule?
**A.** 91%

**Q.** And the “125I-insulin degraded (percentage of control)” value [1, 8]?
**A.** 8.8%

**Q.** And the “effect … (in words)” value ([1]; 30 min)?
**A.** Significant inhibition

**Q.** With Leupeptin as the molecule, how does the “effect … (in words)” value ([1]; 30 min) read?
**A.** no significant effect

**Q.** And the “effect on degradation of mannose-BSA” value (macrophage endosomes)?
**A.** inhibition of degradation

**Q.** For `Nc1ncnc2c1ncn2[C@@H]1O[C@H](COP(=O)(O)OP(=O)(O)OP(=O)(O)O)[C@@H](O)[C@H]1O` [ATP], which “125I-insulin degraded (percentage of control)” value [1, 9] is on record?
**A.** 100%

**Q.** With `[O]=[V]([O-])([O-])[O-]` [Vanadate] as the molecule, how does the “125I-insulin degraded (percentage of control)” value ([1]; Table II, 100 µM, 0-30 min, mean ± SD, n = 3) read?
**A.** 99.9%

**Q.** And the “effect … (in words)” value ([1]; 30 min)?
**A.** little effect

**Q.** Which “125I-insulin degraded (percentage of control)” value [1, 10] does the source give for `CCN1C(=O)C=CC1=O` [NEM, N-ethylmaleimide] here?
**A.** 23.6%

**Q.** And the “125I-insulin degraded (percentage of control)” value [1, 11]?
**A.** 26.8%

**Q.** What about the “effect … (in words)” value ([1]; 30 min) of the same molecule?
**A.** significant inhi- bition

**Q.** What about the “effect … (in words)” value ([1]; 30 min, listed as N-ethylmaleimide (NEM)) of the same molecule?
**A.** inhibited markedly

**Q.** For Antipain, which “effect … (in words)” value ([1]; 30 min) is on record?
**A.** no significant effect

**Q.** What about the “effect on degradation of mannose-BSA” value (macrophage endosomes) of the same molecule?
**A.** inhibition of degradation

**Q.** For “125I-EGF: mouse epidermal growth factor (Collaborative Research) radioiodinated by chloramine T method”, which “degradation within isolated endosomes by Sephadex G-50 chromatography” value ([3]; 0 vs 15 min incubation in cell-free system) is on record?
**A.** not detectable

**Q.** And the “ligand dissociated from receptor” value (EGF receptor)?
**A.** 43%

**Q.** And the “degradation within isolated endosomes by acid precipitation” value [5]?
**A.** not detectable

**Q.** What does the source list for Triton X-100?
**A.** 125I-insulin degraded (percentage of control) ([1]; Table I, detergent 0.1%, 30 min, mean ± SD of 3 experiments): 22.9%; effect on endosomal 125I-insulin degradation (in words) ([1]; 30 min): Significant inhibition

**Q.** For `N=C(N)NC(=O)c1nc(Cl)c(N)nc1N` [Amiloride], which “125I-insulin degraded (percentage of control)” value [1, 12] is on record?
**A.** 96.6%

**Q.** And the “effect … (in words)” value ([1]; 30 min)?
**A.** little effect

**Q.** Which results are given for Bacitracin?
**A.** inhibition of 125I-insulin degradation ([1]; 5 mg/ml, 30 min): 40%; effect on endosomal 125I-insulin degradation (in words) ([1]; 30 min): Significant inhibition

**Q.** Which “125I-insulin degraded (percentage of control)” value [1, 9] does the source give for `Nc1ncnc2c1ncn2[C@@H]1O[C@H](COP(=O)(O)OP(=O)(O)O)[C@@H](O)[C@H]1O` [ADP] here?
**A.** 40.0%

B1: 125I-prolactin: ovine prolactin (30.5 IU/mg) radioiodinated by chloramine T method (protein, UniProt P01240 31-229, looked up)
Prolactin: TPVCPNGPGNCQVSLRDLFDRAVMVSHYIHNLSSEMFNEFDKRYAQGKGFITMALNSCHTSSLPTPEDKEQAQQTHHEVLMSLILGLLRSWNDPLYHLVTEVRGMKGVPDAILSRAIEIEEENKRLLEGMEMIFGQVIPGAKETEPYPVWSGLPSLQTKDEDARHSAFYNLLHCLRRDSSKIDTYLKLLNCRIIYNNNC
modifications: 125I radiolabel
**Q.** What does the source list for B1?
**A.** internalized ligand dissociated from receptor (prolactin receptor; after 15 min incubation in cell-free system): 50%; internalized ligand dissociated from receptor (prolactin receptor; before incubation (freshly isolated endosomes)): 60%; degradation within isolated endosomes by acid precipitation [5]: No degradation
